According to ChEMBL document CHEMBL1949601, “γ-Carbolines: a novel class of cannabinoid agonists with high aqueous solubility and restricted CNS penetration” (Bioorg Med Chem Lett, 2012):
≈ marks a conversion by molar mass, not a printed value.

How the values were obtained:
[1] = molecular target: T1, Cannabinoid receptor 1 (Homo sapiens, UniProt P21554); assay: Displacement of [3H]-CP55,940 from human CB1 receptor expressed in HEK293 cells; assay type: cell-based
[2] = molecular target: T1, Cannabinoid receptor 1; assay: Agonist activity at human CB1 receptor expressed in HEK293 EBNA cells by [35S]GTPgamma binding assay; assay type: functional, cell-based
[3] = molecular target: Cannabinoid receptor 2 (Homo sapiens, UniProt P34972); assay: Binding affinity to human CB2 receptor
[4] = molecular target: Cannabinoid receptor 1 (Rattus norvegicus, UniProt P20272); assay: Agonist activity at CB1 receptor in rat brain tissue; assay type: functional, tissue-based
[5] = molecular target: Cannabinoid receptor 1 (Rattus norvegicus) (UniProt P20272); assay: Agonist activity at CB1 receptor in rat brain tissue relative to control; assay type: functional, tissue-based
[6] = Aqueous solubility of the compound at pH 7.4; assay type: physicochemical
[7] = molecular target: Angiotensin-converting enzyme (Homo sapiens) (UniProt P12821); assay: Activity of human ACE at 10 uM
[8] = molecular target: Prostaglandin G/H synthase 1 (Homo sapiens) (UniProt P23219); assay: Activity at human COX1 receptor at 10 uM
[9] = molecular target: Mitogen-activated protein kinase 1 (Mus musculus) (UniProt P63085); assay: Activity at mouse ERK2 receptor at 10 uM
[10] = molecular target: Protein kinase C alpha type (Homo sapiens) (UniProt P17252); assay: Activity at human PKCalpha at 10 uM
[11] = molecular target: Adrenergic receptor alpha-1 (Rattus norvegicus) (UniProt P15823+P23944+P43140); assay: Activity at rat alpha1adrenergic receptor at 10 uM
[12] = molecular target: Alpha-2A adrenergic receptor (Homo sapiens) (UniProt P08913); assay: Activity at human alpha2a adrenergic receptor at 10 uM
[13] = molecular target: Beta-1 adrenergic receptor (Homo sapiens) (UniProt P08588); assay: Activity at human beta1 adrenergic receptor at 10 uM
[14] = molecular target: D(2) dopamine receptor (Homo sapiens) (UniProt P14416); assay: Activity at human dopamine2L receptor at 10 uM
[15] = molecular target: Estrogen receptor (Homo sapiens) (UniProt P03372); assay: Activity at human ERalpha receptor at 10 uM
[16] = species on record: Rattus norvegicus; assay: Activity at rat GABAa receptor at 10 uM
[17] = molecular target: Histamine H1 receptor (Homo sapiens) (UniProt P35367); assay: Activity at human histamine H1 receptor at 10 uM
[18] = molecular target: Muscarinic acetylcholine receptor M2 (Homo sapiens) (UniProt P08172); assay: Activity at human M2 receptor at 10 uM
[19] = Activity at nAChR receptor at 10 uM
[20] = molecular target: 5-hydroxytryptamine receptor 2A (Homo sapiens) (UniProt P28223); assay: Activity at 5-HT2a receptor at 10 uM
[21] = Activity at L-Type Calcium channel at 10 uM
[22] = Activity at Nav site2 receptor at 10 uM
[23] = molecular target: 5-hydroxytryptamine receptor 6 (Homo sapiens) (UniProt P50406); assay: Activity at human 5HT6 receptor at 10 uM
[24] = molecular target: Type-1 angiotensin II receptor (Homo sapiens) (UniProt P30556); assay: Activity at human AT1 receptor at 10 uM
[25] = molecular target: Bombesin receptor subtype-3 (Homo sapiens) (UniProt P32247); assay: Activity at human BRS3 at 10 uM
[26] = molecular target: Corticotropin-releasing factor receptor 1 (Homo sapiens) (UniProt P34998); assay: Activity at human CRF1 receptor at 10 uM
[27] = molecular target: CX3C chemokine receptor 1 (Homo sapiens) (UniProt P49238); assay: Activity at human CX3CR1 receptor at 10 uM
[28] = molecular target: C-X-C chemokine receptor type 6 (Homo sapiens) (UniProt O00574); assay: Activity at human CXCR6 receptor at 10 uM
[29] = molecular target: fMet-Leu-Phe receptor (Homo sapiens) (UniProt P21462); assay: Activity at human FPR1 receptor at 10 uM
[30] = molecular target: Melanocortin receptor 4 (Homo sapiens) (UniProt P32245); assay: Activity at human MC4 receptor at 10 uM
[31] = molecular target: Melanin-concentrating hormone receptor 1 (Homo sapiens) (UniProt Q99705); assay: Activity at human MCH1 receptor at 10 uM
[32] = molecular target: Muscarinic acetylcholine receptor M4 (Homo sapiens) (UniProt P08173); assay: Activity at human M4 receptor at 10 uM
[33] = molecular target: Motilin receptor (Homo sapiens) (UniProt O43193); assay: Activity at human Mtl receptor at 10 uM
[34] = molecular target: Somatostatin receptor type 4 (Homo sapiens) (UniProt P31391); assay: Activity at human SST4 receptor at 10 uM
[35] = molecular target: Adenosine receptor A3 (Rattus norvegicus) (UniProt P28647); assay: Activity at rat A3 receptor at 10 uM
[36] = molecular target: Prokineticin receptor 1 (Mus musculus) (UniProt Q9JKL1); assay: Activity at mouse GPR73 receptor at 10 uM
[37] = molecular target: N-formyl peptide receptor 2 (Homo sapiens) (UniProt P25090); assay: Activity at human FPRL1 receptor at 10 uM
[38] = molecular target: Kappa-type opioid receptor (Homo sapiens, UniProt P41145); assay: Inhibition of human KOR
[39] = Fraction unbound in Sprague-Dawley rat plasma at 1 mg/kg, sc; assay type: ADME, organism-based; design: dose 1 mg/kg, route subcutaneous
[40] = Metabolic stability in rat liver microsomes; assay type: ADME, Microsome; conditions: read-out: Stability
[41] = Clearance in iv dosed Sprague-Dawley rat; assay type: ADME, organism-based; conditions: in vivo
[42] = Half life in iv dosed Sprague-Dawley rat; assay type: ADME, organism-based; conditions: in vivo
[43] = Oral bioavailability in Sprague-Dawley rat; assay type: ADME, organism-based; conditions: in vivo
[44] = molecular target: Cytochrome P450 2C9 (Homo sapiens, UniProt P11712); assay: Inhibition of CYP2C9; assay type: ADME
[45] = molecular target: Cytochrome P450 2C19 (Homo sapiens, UniProt P33261); assay: Inhibition of CYP2C19; assay type: ADME
[46] = molecular target: Cytochrome P450 2D6 (Homo sapiens, UniProt P10635); assay: Inhibition of CYP2D6; assay type: ADME
[47] = molecular target: Cytochrome P450 3A4 (Homo sapiens, UniProt P08684); assay: Inhibition of CYP3A4; assay type: ADME
[48] = tested on: Brain; assay: Drug uptake in brain of Sprague-Dawley rat at 0.35 to 1.4 mg/kg, sc; assay type: ADME, organism-based; design: dose 0.35-1.4 mg/kg, route subcutaneous; conditions: in vivo, read-out: Drug uptake
How it was run: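 Rats dosed sc at 0.35, 0.70 and 1.4 mg/kg in carrageenan model; brain homogenised, protein precipitated with ACN, centrifuged 9000g 30 min at 4 °C, measured by reversed-phase LC–MS/MS against serial-dilution calibration curve; brain corrected for 2% blood contamination.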

[49] = tested on: Rattus norvegicus; assay: Antihyperalgesic activity in sc dosed Sprague-Dawley rat carrageenan pain model; assay type: functional, organism-based
How it was run: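 Rats dosed subcutaneously at 0.35, 0.70 and 1.4 mg/kg in carrageenan inflammatory pain model; reversal of heat hyperalgesia measured. n = 7 per group; mean ± SEM; one-way ANOVA with Holm-Sidak test versus vehicle group.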

[50] = tested on: Rattus norvegicus; assay: Toxicity in Sprague-Dawley rat carrageenan pain model assessed as hypoactivity at […], sc; assay type: organism-based; conditions: in vivo

T1 sequence (P21554 whole entry): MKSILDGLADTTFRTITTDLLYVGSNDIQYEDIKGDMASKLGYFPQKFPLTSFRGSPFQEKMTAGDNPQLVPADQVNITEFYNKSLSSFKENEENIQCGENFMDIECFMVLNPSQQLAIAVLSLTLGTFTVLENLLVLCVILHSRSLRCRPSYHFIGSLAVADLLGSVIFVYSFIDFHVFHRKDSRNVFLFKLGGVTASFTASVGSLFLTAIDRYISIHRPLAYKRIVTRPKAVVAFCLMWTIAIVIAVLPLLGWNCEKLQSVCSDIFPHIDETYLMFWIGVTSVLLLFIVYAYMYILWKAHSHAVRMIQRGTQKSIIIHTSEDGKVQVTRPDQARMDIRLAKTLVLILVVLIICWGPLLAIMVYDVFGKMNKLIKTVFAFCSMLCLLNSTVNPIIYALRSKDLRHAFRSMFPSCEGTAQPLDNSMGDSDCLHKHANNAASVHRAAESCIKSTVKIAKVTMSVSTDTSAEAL
Chain of Cytochrome P450 2C19 (P33261 whole entry): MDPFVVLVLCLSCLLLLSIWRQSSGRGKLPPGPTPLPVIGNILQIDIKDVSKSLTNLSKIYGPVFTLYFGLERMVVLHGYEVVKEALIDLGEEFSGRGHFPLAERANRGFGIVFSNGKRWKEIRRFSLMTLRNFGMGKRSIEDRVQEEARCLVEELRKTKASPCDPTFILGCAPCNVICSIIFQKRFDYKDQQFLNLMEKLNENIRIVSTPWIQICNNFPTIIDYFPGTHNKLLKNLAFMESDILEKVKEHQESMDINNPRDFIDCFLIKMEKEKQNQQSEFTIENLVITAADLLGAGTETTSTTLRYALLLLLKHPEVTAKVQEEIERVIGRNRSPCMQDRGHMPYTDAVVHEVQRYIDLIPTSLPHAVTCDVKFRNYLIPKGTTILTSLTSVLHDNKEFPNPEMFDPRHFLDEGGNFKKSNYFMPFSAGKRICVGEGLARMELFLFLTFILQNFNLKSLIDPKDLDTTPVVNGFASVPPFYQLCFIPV
Chain of Histamine H1 receptor (Homo sapiens) (P35367 whole entry): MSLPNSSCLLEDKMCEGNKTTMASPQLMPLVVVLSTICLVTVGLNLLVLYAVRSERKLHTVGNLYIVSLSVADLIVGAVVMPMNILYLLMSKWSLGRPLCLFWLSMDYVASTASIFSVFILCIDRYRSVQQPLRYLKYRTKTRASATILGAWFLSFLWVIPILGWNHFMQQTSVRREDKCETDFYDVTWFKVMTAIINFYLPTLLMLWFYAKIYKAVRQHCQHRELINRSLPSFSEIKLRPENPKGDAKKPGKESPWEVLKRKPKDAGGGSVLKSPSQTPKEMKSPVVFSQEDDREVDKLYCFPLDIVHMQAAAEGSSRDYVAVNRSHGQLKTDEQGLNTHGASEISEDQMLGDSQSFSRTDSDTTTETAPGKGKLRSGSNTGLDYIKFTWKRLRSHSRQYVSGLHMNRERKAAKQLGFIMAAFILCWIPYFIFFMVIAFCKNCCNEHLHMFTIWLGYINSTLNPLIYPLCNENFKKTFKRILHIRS
Chain of Mitogen-activated protein kinase 1 (Mus musculus) (P63085 whole entry): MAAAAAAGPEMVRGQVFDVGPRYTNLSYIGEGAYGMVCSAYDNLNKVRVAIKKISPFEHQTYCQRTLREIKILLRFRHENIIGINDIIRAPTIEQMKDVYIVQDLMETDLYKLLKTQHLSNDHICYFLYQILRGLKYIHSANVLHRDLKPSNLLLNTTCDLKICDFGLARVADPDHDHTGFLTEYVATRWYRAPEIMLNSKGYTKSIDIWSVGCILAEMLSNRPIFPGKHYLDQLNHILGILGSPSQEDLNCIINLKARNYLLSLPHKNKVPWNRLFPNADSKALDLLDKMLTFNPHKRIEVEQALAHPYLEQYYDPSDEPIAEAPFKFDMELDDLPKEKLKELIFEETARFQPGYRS
Chain of 5-hydroxytryptamine receptor 6 (Homo sapiens) (P50406 whole entry): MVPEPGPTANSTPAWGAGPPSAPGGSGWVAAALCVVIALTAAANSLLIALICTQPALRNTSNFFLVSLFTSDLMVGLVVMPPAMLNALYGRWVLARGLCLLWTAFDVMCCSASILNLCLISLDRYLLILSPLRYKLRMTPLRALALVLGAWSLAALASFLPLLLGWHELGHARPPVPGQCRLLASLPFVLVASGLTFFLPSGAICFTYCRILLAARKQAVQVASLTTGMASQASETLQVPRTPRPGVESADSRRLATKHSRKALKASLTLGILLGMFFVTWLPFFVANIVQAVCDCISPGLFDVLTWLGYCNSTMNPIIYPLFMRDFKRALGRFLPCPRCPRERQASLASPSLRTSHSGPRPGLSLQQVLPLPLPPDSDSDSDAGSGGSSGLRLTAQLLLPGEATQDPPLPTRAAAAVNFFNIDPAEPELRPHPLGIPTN
Chain of Alpha-2A adrenergic receptor (Homo sapiens) (P08913 whole entry): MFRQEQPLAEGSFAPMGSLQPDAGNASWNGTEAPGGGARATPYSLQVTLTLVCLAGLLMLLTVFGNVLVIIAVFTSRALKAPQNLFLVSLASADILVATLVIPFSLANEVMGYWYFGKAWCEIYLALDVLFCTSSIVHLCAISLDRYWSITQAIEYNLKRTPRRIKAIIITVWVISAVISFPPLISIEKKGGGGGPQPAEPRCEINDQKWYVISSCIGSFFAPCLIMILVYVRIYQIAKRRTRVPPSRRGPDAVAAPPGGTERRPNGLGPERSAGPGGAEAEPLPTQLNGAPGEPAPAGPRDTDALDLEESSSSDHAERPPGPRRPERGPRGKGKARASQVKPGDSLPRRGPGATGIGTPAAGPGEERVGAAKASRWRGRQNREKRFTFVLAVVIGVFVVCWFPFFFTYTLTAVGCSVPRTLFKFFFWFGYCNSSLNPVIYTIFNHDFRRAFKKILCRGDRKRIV
Chain of Motilin receptor (Homo sapiens) (O43193 whole entry): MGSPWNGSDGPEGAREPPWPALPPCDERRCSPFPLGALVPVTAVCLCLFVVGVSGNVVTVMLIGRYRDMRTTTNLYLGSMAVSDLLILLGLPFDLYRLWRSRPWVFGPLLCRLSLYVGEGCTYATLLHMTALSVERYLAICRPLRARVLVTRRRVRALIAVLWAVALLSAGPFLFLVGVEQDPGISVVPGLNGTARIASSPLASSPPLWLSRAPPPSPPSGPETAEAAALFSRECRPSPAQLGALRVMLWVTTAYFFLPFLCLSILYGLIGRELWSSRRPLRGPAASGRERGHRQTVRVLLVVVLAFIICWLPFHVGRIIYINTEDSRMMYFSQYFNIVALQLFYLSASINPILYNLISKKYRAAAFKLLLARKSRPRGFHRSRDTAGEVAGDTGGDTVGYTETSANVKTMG
Chain of Type-1 angiotensin II receptor (Homo sapiens) (P30556 whole entry): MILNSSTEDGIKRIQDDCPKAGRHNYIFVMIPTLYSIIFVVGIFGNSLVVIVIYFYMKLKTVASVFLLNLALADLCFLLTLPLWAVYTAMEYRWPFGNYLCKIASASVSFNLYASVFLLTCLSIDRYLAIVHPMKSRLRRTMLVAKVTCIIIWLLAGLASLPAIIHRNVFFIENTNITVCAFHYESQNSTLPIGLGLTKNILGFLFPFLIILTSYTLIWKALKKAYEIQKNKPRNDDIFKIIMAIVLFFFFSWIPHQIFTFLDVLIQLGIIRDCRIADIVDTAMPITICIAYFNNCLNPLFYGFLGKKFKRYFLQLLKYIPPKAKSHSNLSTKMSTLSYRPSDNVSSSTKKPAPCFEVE
Chain of Kappa-type opioid receptor (P41145 whole entry): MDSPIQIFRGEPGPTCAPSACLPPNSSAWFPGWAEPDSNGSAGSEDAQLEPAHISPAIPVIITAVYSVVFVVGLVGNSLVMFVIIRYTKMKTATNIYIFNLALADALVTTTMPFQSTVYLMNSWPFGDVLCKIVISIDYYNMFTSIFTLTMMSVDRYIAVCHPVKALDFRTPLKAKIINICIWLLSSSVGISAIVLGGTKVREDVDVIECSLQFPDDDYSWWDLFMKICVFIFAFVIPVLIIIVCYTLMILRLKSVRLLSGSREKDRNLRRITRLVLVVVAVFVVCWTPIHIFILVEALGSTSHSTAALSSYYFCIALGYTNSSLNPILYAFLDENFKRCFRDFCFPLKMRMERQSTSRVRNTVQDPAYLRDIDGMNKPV
Chain of CX3C chemokine receptor 1 (Homo sapiens) (P49238 whole entry): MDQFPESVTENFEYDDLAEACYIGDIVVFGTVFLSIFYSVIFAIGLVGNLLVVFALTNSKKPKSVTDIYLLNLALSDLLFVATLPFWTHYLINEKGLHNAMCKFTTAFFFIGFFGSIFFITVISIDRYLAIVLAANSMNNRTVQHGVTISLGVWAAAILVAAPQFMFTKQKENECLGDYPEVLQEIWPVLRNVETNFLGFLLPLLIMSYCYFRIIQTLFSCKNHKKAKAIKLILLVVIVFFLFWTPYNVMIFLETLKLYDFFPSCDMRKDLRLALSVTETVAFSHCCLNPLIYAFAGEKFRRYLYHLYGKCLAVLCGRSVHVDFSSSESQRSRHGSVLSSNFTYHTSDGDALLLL
Chain of fMet-Leu-Phe receptor (Homo sapiens) (P21462 whole entry): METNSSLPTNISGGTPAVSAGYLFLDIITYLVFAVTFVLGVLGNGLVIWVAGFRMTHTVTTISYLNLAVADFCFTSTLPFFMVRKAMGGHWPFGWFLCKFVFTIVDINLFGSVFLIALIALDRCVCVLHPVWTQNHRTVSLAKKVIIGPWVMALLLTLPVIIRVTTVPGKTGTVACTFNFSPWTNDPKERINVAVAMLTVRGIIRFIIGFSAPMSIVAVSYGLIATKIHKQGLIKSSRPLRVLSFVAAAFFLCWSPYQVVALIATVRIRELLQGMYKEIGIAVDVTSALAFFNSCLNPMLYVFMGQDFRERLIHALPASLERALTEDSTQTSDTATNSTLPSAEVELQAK
Chain of Adenosine receptor A3 (Rattus norvegicus) (P28647 whole entry): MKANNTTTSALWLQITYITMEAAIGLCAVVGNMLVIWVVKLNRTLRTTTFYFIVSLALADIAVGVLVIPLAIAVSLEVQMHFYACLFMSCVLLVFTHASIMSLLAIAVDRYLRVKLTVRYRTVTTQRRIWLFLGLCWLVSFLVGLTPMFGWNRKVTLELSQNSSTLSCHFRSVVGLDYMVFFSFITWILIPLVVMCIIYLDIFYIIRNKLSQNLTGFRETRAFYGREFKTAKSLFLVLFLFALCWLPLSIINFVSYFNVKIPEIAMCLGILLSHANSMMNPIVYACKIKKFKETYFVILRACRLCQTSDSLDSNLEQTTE

## CCS(=O)(=O)n1c2c(c3cc(C(=O)N4CCC(C)CC4)ccc31)CN(C1CCOCC1)CC2
[1]
  Ki: 120 nM
[2]
  EC50: 49 nM
[3]
  Ki: 9 nM
[4]
  EC50: 85 nM
[5]
  Emax: 156%
[6]
  solubility: 480 µg/mL (≈ 1010 µM)
[7]
  Activity: < 50%
[8]
  Activity: < 50%
[9]
  Activity: < 50%
[10]
  Activity: < 50%
[11]
  Activity: < 50%
[12]
  Activity: < 50%
[13]
  Activity: < 50%
[14]
  Activity: < 50%
[15]
  Activity: < 50%
[16]
  Activity: < 50%
[17]
  Activity: < 50%
[18]
  Activity: < 50%
[19]
  Activity: < 50%
[20]
  Activity: < 50%
[21]
  Activity: < 50%
[22]
  Activity: < 50%
[23]
  Activity: < 50%
[24]
  Activity: < 50%
[25]
  Activity: < 50%
[26]
  Activity: < 50%
[27]
  Activity: < 50%
[28]
  Activity: < 50%
[29]
  Activity: < 50%
[30]
  Activity: < 50%
[31]
  Activity: < 50%
[32]
  Activity: < 50%
[33]
  Activity: < 50%
[34]
  Activity: < 50%
[35]
  Activity: < 50%
[36]
  Activity: < 50%
[37]
  Activity: < 50%
[38]
  IC50: > 10000 nM
[39]
  fraction unbound: 0.13
[40]
  microsomal CLint: 202 µL/min/mg
[41]
  clearance: 28 mL/min/kg
[42]
  half-life: 37.8 min
[43]
  bioavailability: 16%
[44]
  IC50: > 20000 nM
[45]
  IC50: > 20000 nM
[46]
  IC50: > 20000 nM
[47]
  IC50: > 20000 nM
[48]
  concentration: 10 nM
[49]
  Activity: Dose-dependent effect
[50]
  Activity: Toxic
